Experimental data published in publication PMC5515376 (Nature, 2016).
“Also recorded” adds a separate entry of the source. Like-named read-outs stand apart in the source and are kept apart here.

How the values were obtained:
P. falciparum Dd2 = assay: In vitro P. falciparum blood-stage growth inhibition assay; format: cell-based, Plasmodium falciparum
[1] = test system: P. berghei (ANKA) liver stage; assay: In vitro P. berghei liver-stage assay; format: cell-based, Plasmodium berghei; conditions: read-out: EC50, liver stages; in vitro
Summary of the method: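 HepG2 cells (~17,500 per well, in duplicate) were cultured 18–24 h, then the medium was exchanged and compound added. After 1 h, 4,000 P. berghei ANKA GFP–luc sporozoites per well were added, freshly dissected from A. stephensi mosquitoes. Plates were spun 10 min at 1,000 r.p.m. and incubated 48 h at 37 °C. Parasite load was read by Bright-Glo luminescence.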

recombinant human DHODH = recombinant human DHODH (Homo sapiens, UniProt Q02127); assay: Human DHODH biochemical assay
Summary of the method: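 Recombinant human DHODH at 13 nM was tested against a 20-point inhibitor dilution series. Reactions contained 1 mM L-dihydroorotate (excess), 100 µM dodecylubiquinone as electron acceptor and 60 µM 2,6-dichloroindophenol as indicator, in 50 mM Tris-HCl pH 8.0, 150 mM KCl and 0.1% Triton X-100. Reactions ran 20 min at 25 °C and were read at OD600.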

TM90C6B strain = assay: Growth inhibition, TM90C6B strain; format: cell-based, Plasmodium falciparum; conditions: TM90C6B strain (atovaquone resistant)
[2] = test system: P. falciparum CYTb^G33V strain; assay: Growth inhibition, P. falciparum CYTb^G33V mutant strain; format: cell-based, Plasmodium falciparum
[3] = test system: PfscDHODH (P. falciparum line expressing S. cerevisiae DHODH); assay: Growth inhibition, PfscDHODH transgenic line; format: cell-based, Plasmodium falciparum; conditions: relative to Dd2
Summary of the method: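 Asexual blood-stage parasites were cultured to 3–8% parasitaemia, counted on Giemsa smears, and diluted in medium to 2.0% parasitaemia and 2.0% haematocrit. This suspension was added to compound dispensed from DMSO, giving a final 1% parasitaemia and 1% haematocrit, with mefloquine as control. Plates were incubated for 72 h at 37 °C. Growth was read by SYBR Green I fluorescence in Tris/EDTA/saponin/Triton X-100 lysis buffer.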

[4] = test system: P. berghei (ANKA GFP-luc) blood-stage parasites; assay: In vivo P. berghei blood-stage assay; design: species or system Plasmodium berghei; conditions: CD-1 mice; single 100 mg kg^−1 dose; parasites re-emerge very quickly
[5] = test system: parasite cytosolic Na^+ concentration; assay: Parasite cytosolic Na+ concentration measurement; format: cell-based, Plasmodium falciparum; conditions: after treatment
[6] = read-out: PfDd2 EC50, asexual blood-stage parasites (Dd2), SAR table

recombinant human DHODH, sequence (Q02127 whole entry): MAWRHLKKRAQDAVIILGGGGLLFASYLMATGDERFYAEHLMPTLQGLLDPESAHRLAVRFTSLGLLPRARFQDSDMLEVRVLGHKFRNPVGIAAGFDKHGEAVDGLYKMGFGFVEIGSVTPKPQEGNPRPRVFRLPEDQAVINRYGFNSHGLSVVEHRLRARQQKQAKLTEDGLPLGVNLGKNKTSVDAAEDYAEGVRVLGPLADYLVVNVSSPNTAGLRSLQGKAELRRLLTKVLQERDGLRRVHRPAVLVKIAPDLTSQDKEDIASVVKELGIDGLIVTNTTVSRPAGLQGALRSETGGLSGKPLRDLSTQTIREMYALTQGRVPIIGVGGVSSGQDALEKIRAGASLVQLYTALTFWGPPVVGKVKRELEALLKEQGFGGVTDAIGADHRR

Which EC50 (P. falciparum Dd2; [6]) does the source give for COc1ccc(NC(=O)N2CCCCN3[C@H](CO)[C@H](c4ccc(C#CC5CC5)cc4)[C@@H]3C2)cc1 [BRD5774] here?
Its EC50 is 12200 nM.

COc1ccc(NC(=O)N2CCCCN3[C@H](CN4CCN(C)CC4)[C@H](c4ccc(C#Cc5ccccc5)cc4)[C@@H]3C2)cc1 [BRD6479] was tested. Which EC50 (P. falciparum Dd2; [6]) did it give?
Its EC50 is 158 nM.

For CCCNC(=O)N1[C@H](C#N)[C@H](c2ccc(C#Cc3cccc(F)c3)cc2)[C@H]1CO [BRD7539], which EC50 (P. falciparum Dd2; read-out: EC50, asexual blood stages, in vitro) is on record?
The EC50 was 10 nM.

What about the EC50 [1] of the same compound?
Its EC50 is 15 nM.

What about the “Inhibition of human DHODH orthologue” value (recombinant human DHODH) of the same compound?
The value was “no inhibition”.

And the Change in potency (TM90C6B strain)?
The Change in potency was “unaffected”.

What about the Change in potency [2] of the same compound?
The Change in potency was “unaffected”.

And the “Potency against PfscDHODH” value [3]?
Its value is “markedly reduced potency; also recorded: selectively reduced potency”.

How did the EC50 (P. falciparum Dd2; [6]) turn out when COc1ccc(NC(=O)N2CCCCN3[C@H](CN4CCC4)[C@H](c4ccc(C#Cc5ccccc5)cc4)[C@@H]3C2)cc1 [BRD8493] was run?
Its EC50 is 116 nM.

For COc1ccc(NC(=O)N2CCCN3[C@H](CO)[C@H](c4ccc(C#Cc5ccccc5)cc4)[C@@H]3C2)cc1 [BRD9599], which EC50 (P. falciparum Dd2; [6]) is on record?
Its EC50 is 850 nM.

Which results are given for C[C@H]1[C@H](OC(=O)CCC(=O)O)O[C@@H]2O[C@@]3(C)CC[C@H]4[C@H](C)CC[C@@H]1[C@@]24OO3 [artesunate, reference compound]?
Effect on parasites [4]: rapid suppression of parasites; Parasite cytosolic Na^+ concentration [5]: constant

With O=C1C(O)=C([C@H]2CC[C@H](c3ccc(Cl)cc3)CC2)C(=O)c2ccccc21 [atovaquone, reference compound] as the compound, how does the EC90 (P. falciparum Dd2; Plasmodium falciparum, DD2) read?
The EC90 was 2 nM.

For OC(c1cc(C(F)(F)F)nc2c(C(F)(F)F)cccc12)C1CCCCN1 (centres unmarked) [mefloquine], which “Parasite cytosolic Na^+ concentration” value [5] is on record?
Its value is “constant”.
